Reference: ChEMBL document CHEMBL1155225, “Investigation of functionally liver selective glucokinase activators for the treatment of type 2 diabetes” (J Med Chem, 2009)
Activity calls are given as the source filed them. The calls are words filed in the database; no cut-off is given here.

Tests used:
[1] = Cmax in C57BL/6 mouse muscle at 60 mg/kg; assay type: ADME, organism-based, C57BL6, Muscle tissue; parameters: dose 60 mg/kg
In short: (§1)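 Normal male-unspecified C57BL6 mice given a single 60 mg/kg dose; plasma, liver, pancreas and muscle sampled over 0-24 h, 3 animals with samples pooled for analysis; Cmax (μM) and AUC0-24h (μM*h) of parent drug reported.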

Mus musculus [2] = assay: Antidiabetic activity in high fat diet-induced obese C57BL/6 type 2 diabetes mouse model assessed as increase in plasma insulin AUC at 100 mg/kg, po administered QD for 4 weeks by intravenous glucose tolerance test; assay type: functional, organism-based; parameters: dose 100 mg/kg; conditions: C57BL6
In short: (§2)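 Male C57BL6 mice kept on high fat diet dosed orally once daily with vehicle (dH2O) or compound at 30 to 100 mg/kg. Intravenous glucose tolerance test then run; plasma glucose excursion and plasma insulin AUC (0-120 min) calculated; n = 8 mice/group, mean ± SEM, p < 0.05 vs vehicle.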

Mus musculus [3] = assay: Antidiabetic activity in high fat diet-induced obese C57BL/6 type 2 diabetes mouse model assessed as improvement of glucose uptake at 30 to 100 mg/kg, po administered QD for 4 weeks by intravenous glucose tolerance test; assay type: functional, organism-based; conditions: C57BL6; in short: as §2
[4] = AUC (0 to 24 hrs) in C57BL/6 mouse liver at 60 mg/kg; assay type: ADME, organism-based, C57BL6; parameters: time < 24 hr, dose 60 mg/kg; in short: as §1
[5] = Cmax in C57BL/6 mouse liver at 60 mg/kg; assay type: ADME, organism-based, C57BL6; parameters: dose 60 mg/kg; in short: as §1
[6] = AUC (0 to 24 hrs) in C57BL/6 mouse muscle at 60 mg/kg; assay type: ADME, organism-based, C57BL6, Muscle tissue; parameters: time < 24 hr, dose 60 mg/kg; in short: as §1
Mus musculus [7] = assay: Antidiabetic activity in high fat diet-induced obese C57BL/6 type 2 diabetes mouse model assessed as improvement of insulin sensitivity at 30 to 100 mg/kg, po administered QD for 4 weeks by intravenous glucose tolerance test; assay type: functional, organism-based; conditions: C57BL6; in short: as §2
[8] = AUC (0 to 24 hrs) in C57BL/6 mouse pancreas at 60 mg/kg; assay type: ADME, organism-based, C57BL6; parameters: time < 24 hr, dose 60 mg/kg; in short: as §1
[9] = Cmax in C57BL/6 mouse plasma at 60 mg/kg; assay type: ADME, organism-based, C57BL6; parameters: dose 60 mg/kg; in short: as §1
Mus musculus [10] = assay: Antidiabetic activity in po dosed high fat diet-induced obese C57BL/6 type 2 diabetes mouse model assessed as decrease in glucose excursion administered QD for 4 weeks by intravenous glucose tolerance test; assay type: functional, organism-based; conditions: C57BL6; in short: as §2
[11] = AUC (0 to 24 hrs) in C57BL/6 mouse plasma at 60 mg/kg; assay type: ADME, organism-based, C57BL6; parameters: time < 24 hr, dose 60 mg/kg; in short: as §1
[12] = Cmax in C57BL/6 mouse pancreas at 60 mg/kg; assay type: ADME, organism-based, C57BL6; parameters: dose 60 mg/kg; in short: as §1
Mus musculus [13] = assay: Antidiabetic activity in high fat diet-induced obese C57BL/6 type 2 diabetes mouse model assessed as reduction of glucose output from liver at 30 to 100 mg/kg, po administered QD for 4 weeks by intravenous glucose tolerance test; assay type: functional, organism-based; conditions: C57BL6; in short: as §2
[14] = biological target: T1, Hexokinase-4 (Homo sapiens) (UniProt P35557); assay: Activation of His-tagged human recombinant liver glucokinase expressed in Escherichia coli BL21 (DE3) assessed as drug level required for half-maximal activation; assay type: single protein
T1 sequence (whole entry): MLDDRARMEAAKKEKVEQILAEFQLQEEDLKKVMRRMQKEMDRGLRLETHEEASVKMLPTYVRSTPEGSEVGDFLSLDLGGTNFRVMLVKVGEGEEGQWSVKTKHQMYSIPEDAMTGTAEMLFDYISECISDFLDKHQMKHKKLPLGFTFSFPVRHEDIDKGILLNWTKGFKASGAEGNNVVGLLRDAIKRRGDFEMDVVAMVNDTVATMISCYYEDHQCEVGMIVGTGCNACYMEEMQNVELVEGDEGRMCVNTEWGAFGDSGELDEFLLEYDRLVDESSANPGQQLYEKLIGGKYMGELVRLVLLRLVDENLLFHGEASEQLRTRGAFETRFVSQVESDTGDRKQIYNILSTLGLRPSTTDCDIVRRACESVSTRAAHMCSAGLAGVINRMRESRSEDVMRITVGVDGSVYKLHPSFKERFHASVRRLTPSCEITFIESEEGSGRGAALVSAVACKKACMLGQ
In short: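 Recombinant human liver GK (aa 17-466), His-tagged, expressed in E. coli BL21 Star (DE3), nickel affinity purified, tag cleaved (GPGSM left), then anion exchange and gel filtration to >95%.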

Mus musculus [15] = assay: Antidiabetic activity in high fat diet-induced obese C57BL/6 type 2 diabetes mouse model assessed as increase in plasma insulin AUC at 30 mg/kg, po administered QD for 4 weeks by intravenous glucose tolerance test; assay type: functional, organism-based; parameters: dose 30 mg/kg; conditions: C57BL6; in short: as §2
Mus musculus [16] = assay: Reduction in glucose excursion in C57BL/6 mouse at 10 mg/kg, iv administered 30 mins before glucose challenge measured at 2 hrs postdose by oral glucose tolerance test; assay type: functional, C57BL6; parameters: scale not given: the % may be the effect or the level left
In short: (§3)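 Normal C57BL6 mice, compound given IV at 10 mg/kg. Oral glucose at 1 g/kg 30 min after dosing. Plasma glucose read by glucose meter at 0 h and at 0.5, 1, 2 and 4 h post-dose. Reported as % reduction from vehicle control at the stated time, with significance at p < 0.05 or the p-value given.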

Mus musculus [17] = assay: Reduction in glucose excursion in C57BL/6 mouse at 50 mg/kg, po in water administered 30 mins before glucose challenge measured at 0.5 hr postdose by oral glucose tolerance test; assay type: functional, C57BL6; parameters: scale not given: the % may be the effect or the level left
In short: as §3, with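 “mice dosed by oral gavage” for “mice, compound given IV”, “50 mg/kg, with water as vehicle.” for “10 mg/kg.”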

[18] = Metabolic stability in human liver microsomes assessed as half life; assay type: ADME, Microsome
In short: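 Compound incubated at 1 μM with human liver microsomes plus selected cofactors (NADPH, UDPGA); clearance followed at 4 time points as % test compound remaining, giving half-life.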

[19] = Permeability at 5 to 10 uM at pH 4, 6.8 and 8 by PAMPA; conditions: pH 4, 6.8, 8, 10 µM

| Structure (SMILES) | Cmax [1] [µM] | Activity (Mus musculus [2]) | Activity (Mus musculus [3]) | AUC(0-t) at 24 h [4] [µM·h] | Cmax [5] [µM] | AUC(0-t) at 24 h [6] [µM·h] | Activity (Mus musculus [7]) | AUC(0-t) at 24 h [8] [µM·h] | Cmax [9] [µM] | Activity (Mus musculus [10]) | AUC(0-t) at 24 h [11] [µM·h] | Cmax [12] [µM] | Activity (Mus musculus [13]) | Activity [14] [nM] | Activity (Mus musculus [15]) | Activity (Mus musculus [16]) [%] | Activity (Mus musculus [17]) [%] | half-life [18] [min] | logPm [19] |
| --- | --- | --- | --- | --- | --- | --- | --- | --- | --- | --- | --- | --- | --- | --- | --- | --- | --- | --- | --- |
| COc1ccc2nc(NC(=O)[C@H](CC3CCCC3)c3ccc(S(=O)(=O)N4CCN(C)CC4)cc3)sc2n1 | 34.6 | inactive | Active | 511 | 44.5 | 167 | Active | 3230 | 4.3 | Dose-dependent effect | 52.4 | 218 | Active | 23 | inactive | – | – | – | – |
| COc1ccc2nc(NC(=O)C(CC3CCCC3)c3ccc(S(=O)(=O)N4CCNCC4)cc3)sc2n1.Cl (stereo not given) | – | – | – | – | – | – | – | – | – | – | – | – | – | 50 | – | 26 | 22 | < 1.5 | -4.9 |
